Laboratory results reported in ChEMBL document CHEMBL3632543, “Structural Dissection of Crotalicidin, a Rattlesnake Venom Cathelicidin, Retrieves a Fragment with Antimicrobial and Antitumor Activity” (J Med Chem, 2015).
Converted amounts (≈) assume the structure as drawn. The source made the active and inactive calls. No cut-off for these calls is given here. Where a SMILES comes first, the peptide text is derived from it.

What was measured:
Enterococcus faecalis [1] = experiment: Antibacterial activity against Enterococcus faecalis ATCC 29212 by microdilution method; format: functional
Method in brief: (§1)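 Strains subcultured at least twice on sheep blood agar and incubated 24 h before testing; inoculum made by direct suspension in saline to 0.5 McFarland turbidity. MIC determined by broth microdilution in Mueller–Hinton broth following CLSI guidelines; gentamicin run as control antibiotic.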

Enterococcus faecalis [2] = experiment: Antibacterial activity against clinical isolate Enterococcus faecalis by microdilution method; format: functional; method in brief: as §1
Staphylococcus aureus [3] = experiment: Antibacterial activity against Staphylococcus aureus ATCC 29213 by microdilution method; format: functional; method in brief: as §1
Staphylococcus aureus [4] = experiment: Antibacterial activity against clinical isolate Staphylococcus aureus by microdilution method; format: functional; method in brief: as §1
Streptococcus pyogenes = experiment: Antibacterial activity against clinical isolate Streptococcus pyogenes by microdilution method; format: functional
Method in brief: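 S. pyogenes isolate subcultured twice on sheep blood agar, incubated 24 h, suspended in saline to 0.5 McFarland. MIC by CLSI broth microdilution in Mueller–Hinton broth supplemented with 5% lysed horse blood; gentamicin control.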

Pseudomonas aeruginosa [5] = experiment: Antibacterial activity against Pseudomonas aeruginosa ATCC 27853 by microdilution method; format: functional; method in brief: as §1
Pseudomonas aeruginosa [6] = experiment: Antibacterial activity against clinical isolate Pseudomonas aeruginosa by microdilution method; format: functional; method in brief: as §1
Klebsiella pneumoniae = experiment: Antibacterial activity against clinical isolate Klebsiella pneumoniae by microdilution method; format: functional; method in brief: as §1
Escherichia coli [7] = experiment: Antibacterial activity against Escherichia coli ATCC 25922 by microdilution method; format: functional; method in brief: as §1
Escherichia coli [8] = experiment: Antibacterial activity against clinical isolate Escherichia coli by microdilution method; format: functional; method in brief: as §1
Acinetobacter baumannii = experiment: Antibacterial activity against clinical isolate Acinetobacter baumannii by microdilution method; format: functional
Method in brief: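 A. baumannii clinical isolate subcultured at least twice on sheep blood agar, 24 h incubation before testing; saline suspension adjusted to 0.5 McFarland. Broth microdilution MIC in Mueller–Hinton broth per CLSI; gentamicin as control antibiotic.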

HeLa S3 = experiment: Cytotoxicity against human HeLaS3 cells after 24 hrs by cell titer blue dye assay; format: functional, cell-based
Method in brief: (§2)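 Tumor cells cultured in DMEM with 10% FBS, 37 °C, 5% CO2, kept at 10^5–10^6 cells/mL. About 60 000 cells mixed with 2-fold serial peptide dilutions (final 0.1–100 μM) in DMEM with 2% FBS for 30 min at 37 °C. About 10 000 treated cells per well then got Cell Titer Blue; fluorescence (ex 530, em 590 nm) read 4 and 24 h after dye addition. Viability relative to medium-only controls; triplicate.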

U-937 [9] = experiment: Cytotoxicity against human U937 cells after 24 hrs by cell titer blue dye assay; format: functional, cell-based; method in brief: as §2
THP-1 [10] = experiment: Cytotoxicity against human THP1 cells after 24 hrs by cell titer blue dye assay; format: functional, cell-based; method in brief: as §2
[11] = Cytotoxicity against human HeLaS3 cells after 4 hrs by cell titer blue dye assay; format: functional, cell-based; conditions: HeLa S3, 4 h; method in brief: as §2
U-937 [12] = experiment: Cytotoxicity against human U937 cells after 4 hrs by cell titer blue dye assay; format: functional, cell-based; conditions: for IC50: U-937, 4 h; method in brief: as §2
THP-1 [13] = experiment: Cytotoxicity against human THP1 cells after 4 hrs by cell titer blue dye assay; format: functional, cell-based; conditions: for IC50: THP-1, 4 h; method in brief: as §2
[14] = Cytotoxicity against human 1BR3G cells assessed as reduction of cell viability at 100 uM after 4 hrs by cell titer blue dye assay; format: cell-based
Method in brief: (§3)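 1BR3G human fibroblasts grown in DMEM with 10% FBS at 37 °C, 5% CO2; 5000 cells/well seeded for 24 h, then medium swapped for DMEM with 2% FBS holding 2-fold serial peptide dilutions (final 0.1–100 μM). After 30 min, Cell Titer Blue added; fluorescence (ex 530, em 590 nm) read 4 and 24 h after dye addition. Viability relative to 2% FBS medium-only controls; triplicate.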

[15] = Cytotoxicity against human 1BR3G cells assessed as reduction of cell viability at 100 uM after 24 hrs by cell titer blue dye assay; format: cell-based; method in brief: as §3
[16] = Toxicity in human erythrocytes assessed as induction of hemolysis up to 400 uM incubated for 30 mins by microplate reader assay; format: cell-based, Erythrocyte; conditions: read-out: Activity
Method in brief: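 Fresh human blood collected in EDTA; erythrocytes washed three times in PBS. Mixed 1:1 with 2-fold serial peptide dilutions to final 4% (v/v) cells and 0.1–400 μM peptide. Incubated 30 min at 37 °C with gentle agitation, then centrifuged; supernatant A540 measured. Percent hemolysis scaled between untreated cells and 1% Triton X-100; triplicate.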

[17] = Half life in human serum at 1 mM incubated for 24 hrs by LC-MS analysis; format: ADME, cell-free
Method in brief: (§4)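 Human serum combined with equal volume of 1 mM aqueous peptide stock, incubated 24 h at 37 °C with gentle swirling. Aliquots taken at 0, 1, 5, 10, 30, 120, 360 and 1440 min, quenched with 15% trichloroacetic acid for 30 min at 4 °C, and centrifuged to remove serum proteins. Remaining peptide followed by LC-MS.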

[18] = Metabolic stability in human serum assessed as compound remaining at 1 mM after 24 hrs by LC-MS analysis; format: ADME, cell-free; conditions: read-out: Stability; method in brief: as §4
HL-60 [19] = experiment: Cytotoxicity against human HL60 cells after 24 hrs by cell titer blue dye assay; format: functional, cell-based
Method in brief: (§5)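 Suspension cells (~60 000) were mixed with 2-fold peptide dilutions (0.1–100 μM final) in DMEM/2% FBS, 30 min at 37 °C, 5% CO2. ~10 000 cells per well then received Cell Titer Blue. Resorufin fluorescence (ex 530/em 590 nm) was read at 4 and 24 h; viability relative to medium-only controls; triplicate.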

Jurkat E6.1 [20] = experiment: Cytotoxicity against human Jurkat E6-1 cells after 24 hrs by cell titer blue dye assay; format: functional, cell-based; method in brief: as §5
HL-60 [21] = experiment: Cytotoxicity against human HL60 cells after 4 hrs by cell titer blue dye assay; format: functional, cell-based; method in brief: as §5
Jurkat E6.1 [22] = experiment: Cytotoxicity against human Jurkat E6-1 cells after 4 hrs by cell titer blue dye assay; format: functional, cell-based; method in brief: as §5
[23] = Drug degradation in human serum at 1 mM after 24 hrs by LC-MS analysis; format: ADME, cell-free; conditions: read-out: Drug degradation; method in brief: as §4
[24] = Cytotoxicity against human 1BR3G cells after 4 hrs by cell titer blue dye assay; format: cell-based
Method in brief: (§6)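 1BR3G fibroblasts grown in DMEM/10% FBS, seeded 5000 cells/well, incubated 24 h at 37 °C, then medium swapped for 2% FBS medium with 2-fold peptide dilutions (0.1–100 μM final). After 30 min, Cell Titer Blue dye was added; fluorescence (ex 530/em 590 nm) read 4 and 24 h later. Viability relative to untreated medium controls; triplicate.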

[25] = Cytotoxicity against human 1BR3G cells after 24 hrs by cell titer blue dye assay; format: cell-based; method in brief: as §6
[26] = Toxicity in human erythrocytes assessed as induction of hemolysis at 100 uM incubated for 30 mins by microplate reader assay; format: cell-based, Erythrocyte; conditions: read-out: Activity
Method in brief: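 Fresh human blood erythrocytes, PBS-washed, were incubated as a 4% (v/v) final suspension with peptide (0.1–400 μM final) for 30 min at 37 °C with gentle agitation. After centrifugation, hemoglobin in the supernatant was read at A540. Percent hemolysis was calculated against 1% Triton X-100 (positive) and untreated cells; triplicate.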

Molecule | MIC (Enterococcus faecalis [1]) [µM] | MIC (Enterococcus faecalis [2]) [µM] | MIC (Staphylococcus aureus [3]) [µM] | MIC (Staphylococcus aureus [4]) [µM] | MIC (Streptococcus pyogenes) [µM] | MIC (Pseudomonas aeruginosa [5]) [µM] | MIC (Pseudomonas aeruginosa [6]) [µM] | MIC (Klebsiella pneumoniae) [µM] | MIC (Escherichia coli [7]) [µM] | MIC (Escherichia coli [8]) [µM] | MIC (Acinetobacter baumannii) [µM] | Activity (HeLa S3) | Activity (U-937 [9]) | Activity (THP-1 [10]) | IC50 [11] [µM] | IC50 (U-937 [12]) [µM] | IC50 (THP-1 [13]) [µM] | Activity [14] [%] | hemolysis at 0.5 h [16] [%] | half-life at 1000 µM [17] [h] | also measured
CC[C@H](C)[C@H](NC(=O)[C@H](CCCCN)NC(=O)[C@H](CCCCN)NC(=O)[C@H](CC(C)C)NC(=O)[C@H](CCCNC(=N)N)NC(=O)[C@H](CCCCN)NC(=O)[C@@H](N)CCCCN)C(=O)N[C@@H](Cc1ccccc1)C(=O)N[C@@H](CCCCN)C(=O)N[C@@H](CCCCN)C(=O)N1CCC[C@H]1C(=O)N[C@@H](CCSC)C(=O)N[C@H](C(=O)N[C@H](C(=O)NCC(=O)N[C@H](C(=O)N[C@H](C(=O)N[C@H](C(=O)N1CCC[C@H]1C(=O)N[C@@H](Cc1ccccc1)C(N)=O)[C@@H](C)CC)[C@H](C)O)C(C)C)[C@@H](C)CC)C(C)C | 54 (≈ 128 µg/mL) | 54 (≈ 128 µg/mL) | 54 (≈ 128 µg/mL) | 54 (≈ 128 µg/mL) | 3.4 (≈ 8.06 µg/mL) | 27 (≈ 64 µg/mL) | 27 (≈ 64 µg/mL) | 3.4 (≈ 8.06 µg/mL) | 0.11 (≈ 0.261 µg/mL) | 3.4 (≈ 8.06 µg/mL) | 1.7 (≈ 4.03 µg/mL) | Active | Active | Active | 1 | 6.25 | 25 | 20 | 7 | 12.8 | Activity [15]: Non-toxic; remaining at 24 h, 1000 µM [18]: 10%
CC(C)[C@H](NC(=O)[C@H](CO)NC(=O)[C@H](CCCCN)NC(=O)[C@H](CCCCN)NC(=O)[C@@H](NC(=O)[C@H](CCCCN)NC(=O)[C@H](CCCCN)NC(=O)[C@H](Cc1ccccc1)NC(=O)[C@H](Cc1ccccc1)NC(=O)[C@H](CCCCN)NC(=O)[C@H](CCCCN)NC(=O)[C@H](Cc1ccccc1)NC(=O)[C@H](CCCNC(=N)N)NC(=O)[C@@H](N)CCCCN)C(C)C)C(N)=O (H-KRFKKFFKKVKKSV-NH2) | 71 (≈ 128 µg/mL) | 71 (≈ 128 µg/mL) | 71 (≈ 128 µg/mL) | 71 (≈ 128 µg/mL) | 36 (≈ 64.7 µg/mL) | 71 (≈ 128 µg/mL) | 71 (≈ 128 µg/mL) | 71 (≈ 128 µg/mL) | 71 (≈ 128 µg/mL) | 71 (≈ 128 µg/mL) | 71 (≈ 128 µg/mL) | Active | inactive | inactive | > 10 |  |  | 20 | 7 | 0.35 | Activity (HL-60 [19]): inactive; Activity (Jurkat E6.1 [20]): inactive; Activity (U-937 [12]): inactive; Activity (THP-1 [13]): inactive; Activity (HL-60 [21]): inactive; Activity (Jurkat E6.1 [22]): inactive; Activity [15]: Non-toxic; metabolised at 24 h, 1000 µM [23]: 100%
GENTAMICIN | 17 | 34 | 0.5 | 0.5 | 17 | 2.1 | 17 | 4.2 | 1 | 34 | 17 |  |  |  |  |  |  |  |  |  | 
CC[C@H](C)[C@H](NC(=O)[C@H](CCCCN)NC(=O)[C@H](CCCCN)NC(=O)[C@H](CC(C)C)NC(=O)[C@H](CCCNC(=N)N)NC(=O)[C@H](CCCCN)NC(=O)[C@H](CCCCN)NC(=O)[C@@H](NC(=O)[C@H](CO)NC(=O)[C@H](CCCCN)NC(=O)[C@H](CCCCN)NC(=O)[C@@H](NC(=O)[C@H](CCCCN)NC(=O)[C@H](CCCCN)NC(=O)[C@H](Cc1ccccc1)NC(=O)[C@H](Cc1ccccc1)NC(=O)[C@H](CCCCN)NC(=O)[C@H](CCCCN)NC(=O)[C@H](Cc1ccccc1)NC(=O)[C@H](CCCNC(=N)N)NC(=O)[C@@H](N)CCCCN)C(C)C)C(C)C)C(=O)N[C@@H](Cc1ccccc1)C(=O)N[C@@H](CCCCN)C(=O)N[C@@H](CCCCN)C(=O)N1CCC[C@H]1C(=O)N[C@@H](CCSC)C(=O)N[C@H](C(=O)N[C@H](C(=O)NCC(=O)N[C@H](C(=O)N[C@H](C(=O)N[C@H](C(=O)N1CCC[C@H]1C(=O)N[C@@H](Cc1ccccc1)C(N)=O)[C@@H](C)CC)[C@H](C)O)C(C)C)[C@@H](C)CC)C(C)C | 7.7 (≈ 32 µg/mL) | 31 (≈ 129 µg/mL) | 7.7 (≈ 32 µg/mL) | 7.7 (≈ 32 µg/mL) | 3.8 (≈ 15.8 µg/mL) | 0.24 (≈ 0.996 µg/mL) | 3.8 (≈ 15.8 µg/mL) | 1.9 (≈ 7.89 µg/mL) | 0.06 (≈ 0.249 µg/mL) | 3.8 (≈ 15.8 µg/mL) | 3.8 (≈ 15.8 µg/mL) | Active | Active | Active | < 1 | < 1 | 1.56 |  | 33 | 1.18 | Activity (HL-60 [19]): Active; Activity (Jurkat E6.1 [20]): Active; IC50 (HL-60 [21]; HL-60, 4 h): > 12.5 µM; IC50 (Jurkat E6.1 [22]; Jurkat E6.1, 4 h): > 12.5 µM; IC50 [24]: 6.25 µM; Activity [25]: Toxic; hemolysis at 0.5 h, 100 µM [26]: 7%
